Structures are written as SMILES.

The target of test [1] is T1, 5-hydroxytryptamine receptor 1A (Rattus norvegicus, UniProt P19327).
T1 sequence (P19327 whole entry): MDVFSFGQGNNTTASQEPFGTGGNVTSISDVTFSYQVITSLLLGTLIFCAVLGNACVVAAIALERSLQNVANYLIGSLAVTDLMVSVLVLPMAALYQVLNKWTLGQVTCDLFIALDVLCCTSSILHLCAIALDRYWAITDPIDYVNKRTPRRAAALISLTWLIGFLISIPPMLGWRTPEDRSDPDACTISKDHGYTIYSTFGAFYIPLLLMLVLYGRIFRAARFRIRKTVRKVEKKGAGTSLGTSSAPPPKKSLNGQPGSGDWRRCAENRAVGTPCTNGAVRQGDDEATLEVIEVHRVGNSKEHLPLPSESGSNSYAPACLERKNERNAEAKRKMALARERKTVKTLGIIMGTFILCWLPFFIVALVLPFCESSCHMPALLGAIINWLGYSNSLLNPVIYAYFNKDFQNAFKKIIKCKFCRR
As to the kind of experiment: Binding affinity for 5-hydroxytryptamine 1A receptor measured by displacing [3H]8-OH-DPAT from rat cortical membranes. In outline:
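Rat hippocampus or cortex membranes; 1 nM [3H]-8-OH-DPAT; nonspecific binding set with 1 μM serotonin. Incubated with competing drug 45–60 min at 37 °C in buffer, then vacuum-filtered on glass-fiber filters and washed with ice-cold buffer. IC50 from nonlinear fit of competition curves, mean of 3–7 experiments. Ki by Cheng–Prusoff.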

The target in test [2] is T2, Alpha-1A adrenergic receptor (Rattus norvegicus, UniProt P43140).
T2 sequence (P43140 whole entry): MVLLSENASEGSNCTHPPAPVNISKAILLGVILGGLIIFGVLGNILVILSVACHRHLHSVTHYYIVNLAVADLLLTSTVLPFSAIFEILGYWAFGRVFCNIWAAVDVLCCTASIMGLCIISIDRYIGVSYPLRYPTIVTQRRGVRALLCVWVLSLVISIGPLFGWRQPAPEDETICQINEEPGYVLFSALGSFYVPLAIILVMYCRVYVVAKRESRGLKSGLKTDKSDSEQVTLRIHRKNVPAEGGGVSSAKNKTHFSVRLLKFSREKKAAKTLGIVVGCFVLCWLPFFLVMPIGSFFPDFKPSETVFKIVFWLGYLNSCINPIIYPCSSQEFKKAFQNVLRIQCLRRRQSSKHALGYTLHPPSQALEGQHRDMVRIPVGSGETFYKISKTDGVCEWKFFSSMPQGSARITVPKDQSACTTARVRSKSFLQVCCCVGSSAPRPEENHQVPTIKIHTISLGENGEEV
As to the kind of experiment: Binding affinity for Alpha-1 adrenergic receptor measured by displacing [3H]prazosin from rat cortical membranes. In outline: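 Rat cortex membranes labelled with 0.4 nM [3H]prazosin; 10 μM phentolamine defined nonspecific binding. Incubation with competing drugs 45–60 min at 37 °C, then vacuum filtration on glass-fiber filters with ice-chilled buffer wash. IC50 by nonlinear curve fitting (three to seven experiments); Ki via Cheng–Prusoff using KD 0.1 nM for [3H]prazosin.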

Test [3] concerns the target T3, Adrenergic receptor alpha-2 (Homo sapiens, UniProt P08913+P18825+P18089).
T3 sequence (P08913 whole entry): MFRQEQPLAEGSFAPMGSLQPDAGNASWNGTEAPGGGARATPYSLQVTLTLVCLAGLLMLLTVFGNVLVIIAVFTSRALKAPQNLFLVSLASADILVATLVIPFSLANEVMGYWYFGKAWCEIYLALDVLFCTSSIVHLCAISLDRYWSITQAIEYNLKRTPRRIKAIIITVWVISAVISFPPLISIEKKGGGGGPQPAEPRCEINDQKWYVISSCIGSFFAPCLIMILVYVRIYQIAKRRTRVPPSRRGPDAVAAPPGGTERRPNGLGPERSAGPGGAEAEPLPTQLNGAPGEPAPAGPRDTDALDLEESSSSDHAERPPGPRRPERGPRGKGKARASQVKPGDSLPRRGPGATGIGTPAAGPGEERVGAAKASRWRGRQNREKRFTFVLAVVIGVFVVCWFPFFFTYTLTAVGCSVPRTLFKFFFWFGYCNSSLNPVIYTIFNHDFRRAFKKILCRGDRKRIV
T3 sequence (P18825 whole entry): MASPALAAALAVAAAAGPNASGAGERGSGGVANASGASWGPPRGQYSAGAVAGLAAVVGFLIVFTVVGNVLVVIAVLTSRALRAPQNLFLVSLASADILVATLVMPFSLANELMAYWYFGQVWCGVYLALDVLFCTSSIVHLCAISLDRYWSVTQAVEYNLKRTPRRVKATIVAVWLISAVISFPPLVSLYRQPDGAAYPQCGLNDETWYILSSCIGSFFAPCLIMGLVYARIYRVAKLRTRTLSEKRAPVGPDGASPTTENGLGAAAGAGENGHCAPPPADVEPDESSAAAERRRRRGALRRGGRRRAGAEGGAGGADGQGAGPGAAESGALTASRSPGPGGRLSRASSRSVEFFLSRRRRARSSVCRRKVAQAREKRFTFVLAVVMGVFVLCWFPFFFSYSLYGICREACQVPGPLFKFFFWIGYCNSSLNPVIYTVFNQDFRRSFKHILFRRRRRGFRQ
T3 sequence (P18089 whole entry): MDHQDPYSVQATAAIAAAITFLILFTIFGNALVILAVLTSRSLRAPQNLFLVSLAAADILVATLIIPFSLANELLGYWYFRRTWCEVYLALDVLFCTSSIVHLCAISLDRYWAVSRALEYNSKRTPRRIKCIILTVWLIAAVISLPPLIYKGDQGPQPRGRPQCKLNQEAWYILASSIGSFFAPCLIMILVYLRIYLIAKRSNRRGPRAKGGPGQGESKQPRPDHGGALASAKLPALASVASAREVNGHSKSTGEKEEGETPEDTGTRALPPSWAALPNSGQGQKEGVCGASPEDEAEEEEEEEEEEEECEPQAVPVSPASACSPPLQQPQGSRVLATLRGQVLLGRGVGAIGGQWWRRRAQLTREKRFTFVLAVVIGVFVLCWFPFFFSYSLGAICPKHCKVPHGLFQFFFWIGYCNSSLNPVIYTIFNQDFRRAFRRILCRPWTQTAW
As to the kind of experiment: Binding affinity towards Alpha-2 adrenergic receptor in human platelet membranes using [3H]yohimbine. It is filed as cell membranes. In outline: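 Human platelet membranes, [3H]yohimbine 3.5 nM; nonspecific binding defined by 100 μM phentolamine. Competition run 45–60 min at 37 °C, stopped by rapid vacuum filtration over glass-fiber filters and ice-chilled buffer washes. IC50 by nonlinear regression, mean of three to seven experiments; converted to Ki with the Cheng–Prusoff equation.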

For test [4], the target named is Beta-2 adrenergic receptor (Homo sapiens, UniProt P07550). As to the kind of experiment: Binding affinity towards Beta-2 adrenergic receptor in human peripheral mononuclear leukocyte membranes using [125I]pindolol. In outline: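 Membranes from human peripheral blood mononuclear leukocytes bound [125I]pindolol (100 pM); 1 μM (-)-propranolol gave nonspecific binding. 45–60 min at 37 °C with or without competitors, then rapid filtration through glass-fiber filters and ice-cold buffer wash. IC50 from nonlinear fitting over three to seven experiments; Ki by Cheng–Prusoff.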
Beta-2 adrenergic receptor, sequence (P07550 whole entry): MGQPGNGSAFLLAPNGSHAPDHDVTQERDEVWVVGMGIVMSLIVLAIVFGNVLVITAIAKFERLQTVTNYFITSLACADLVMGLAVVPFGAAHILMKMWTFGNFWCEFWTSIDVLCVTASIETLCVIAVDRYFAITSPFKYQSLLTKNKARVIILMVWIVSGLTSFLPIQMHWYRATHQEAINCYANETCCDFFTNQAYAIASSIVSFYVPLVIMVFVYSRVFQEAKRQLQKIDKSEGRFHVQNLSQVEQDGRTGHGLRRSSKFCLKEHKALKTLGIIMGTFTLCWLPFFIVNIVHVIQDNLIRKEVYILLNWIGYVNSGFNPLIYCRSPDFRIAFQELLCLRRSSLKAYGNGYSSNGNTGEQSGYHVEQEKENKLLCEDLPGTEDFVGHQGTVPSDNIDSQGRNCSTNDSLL

The target in test [5] is T2, Alpha-1A adrenergic receptor. As to the kind of experiment: Binding affinity measured for alpha-1 adrenergic receptor by displacement of [3H]prazosin from rat cortical membranes. It is filed as cell membranes, Membrane.
Test [6] deals with T1, 5-hydroxytryptamine receptor 1A.

For the compound `COc1ccccc1N1CCN(CCCn2c(=O)[nH]c3c([nH]c4ccccc43)c2=O)CC1`, the Ki in test [1] turned out to be 308 nM; in test [2], 13 nM; in test [3], 55 nM; in test [4], 1180 nM.

With `COc1ccc(N2CCN(CCn3c(=O)[nH]c4c([nH]c5ccccc54)c3=O)CC2)cc1`, the Ki in test [1] is greater than 100000 nM; in test [2], greater than 5000 nM; in test [3], greater than 100000 nM; in test [4] it was greater than 100000 nM.

On to `O=c1[nH]c2c([nH]c3ccccc32)c(=O)n1CCN1CCN(c2ccccc2Cl)CC1`, for which the Ki in test [1] is greater than 100000 nM; in test [2], 0.53 nM; in test [3], greater than 100000 nM; in test [4], greater than 100000 nM.

In test [2], `O=c1[nH]c2c([nH]c3ccccc32)c(=O)n1CCN1CCNCC1` registered an inhibition constant (Ki) greater than 100000 nM.

`CN(C)CCCn1c(=O)[nH]c2c([nH]c3ccccc32)c1=O` displayed a Ki in test [5] greater than 100000 nM.

`CCOC(=O)N1CCN(CCn2c(=O)[nH]c3c([nH]c4ccccc43)c2=O)CC1` came in with a Ki in test [5] greater than 100000 nM.

In test [5], `CN(C)CCn1c(=O)[nH]c2c([nH]c3ccccc32)c1=O` gave a Ki greater than 100000 nM.

Compound `O=c1[nH]c2c([nH]c3ccccc32)c(=O)n1CCN1CCOCC1` displayed a Ki in test [5] greater than 100000 nM.

Regarding `COc1ccccc1N1CCN(CCn2c(=O)c3c(c4ccccc4n3C)n(C)c2=O)CC1`, the Ki was determined as 1.5 nM in test [1], 0.32 nM in test [2] and 2215 nM in test [3].

In the case of `COc1ccccc1N1CCNCC1`, the Ki in test [1] turned out to be 281 nM; in test [5], 3510 nM.

As for `COc1ccccc1N1CCN(CCn2c(=O)[nH]c3c([nH]c4ccccc43)c2=O)CC1`, the Ki is 50 nM in test [1], 0.21 nM in test [2], “>= 1000 nM” in test [3] and greater than 100000 nM in test [4].

As to `O=c1[nH]c2c([nH]c3ccccc32)c(=O)n1CCN1CCCC1`, in test [5], the Ki was greater than 100000 nM.

Consider `O=c1[nH]c2c([nH]c3ccccc32)c(=O)n1CCN1CCN(c2ccc(Cl)cc2)CC1`, for which the Ki was greater than 100000 nM in test [1], no less than 10000 nM in test [2], greater than 100000 nM in test [3] and greater than 100000 nM in test [4].

`Clc1ccccc1N1CCNCC1`: the values for the Ki in test [5] and in test [6] were 710 nM and 226 nM, respectively.

With `CCN(CC)CCn1c(=O)[nH]c2c([nH]c3ccccc32)c1=O`, the Ki in test [5] was greater than 100000 nM.

As for `O=c1[nH]c2c([nH]c3ccccc32)c(=O)n1CCN1CCCCC1`, in test [5], the Ki was greater than 100000 nM.

Compound `CCN(CC)CCCn1c(=O)[nH]c2c([nH]c3ccccc32)c1=O` displayed a Ki in test [5] greater than 100000 nM.

With `O=c1[nH]c2c([nH]c3ccccc32)c(=O)n1CCN1CCN(c2ccccc2)CC1`, the Ki in test [1] was greater than 100000 nM; in test [2], 1.8 nM; in test [3], greater than 100000 nM; in test [4] it was greater than 100000 nM.

As a reminder, the Ki is a measure of affinity in units of concentration, obtained from inhibition or displacement. A lower Ki goes with a stronger hold on the target.

Source of the values: ChEMBL document CHEMBL1125821, “Pyrimido[5,4-b]indole derivatives. 1. A new class of potent and selective alpha 1 adrenoceptor ligands” (J Med Chem, 1991).
